According to ChEMBL document CHEMBL1145896, “5-Substituted-2,4-diamino-6-[2-(phosphonomethoxy)ethoxy]pyrimidines-acyclic nucleoside phosphonate analogues with antiviral activity” (J Med Chem, 2003):

Assays:
[1] = system: Human alphaherpesvirus 3; experiment: Antiviral activity against 07/1 strain of VZV in HEL ([…]) cells.; assay type: functional, organism-based
Outline: (§1)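 Inhibition of virus-induced cytopathicity. HSV-1 and HSV-2 were tested in E6SM cells; VZV and CMV in HEL cells. Confluent monolayers were inoculated with 100 CCID50 of virus. After 1–2 h adsorption, residual virus was removed and compound was added at serial concentrations (400, 200, 100, ... μg/mL). Cytopathicity was scored once untreated infected controls reached complete CPE.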

[2] = Antiviral activity against vaccinia virus in HEL ([…]) cells.; assay type: functional, cell-based
[3] = system: CCRF-CEM; experiment: Cytotoxicity against CEM (human lymphoblastic leukemia) cells in vitro.; assay type: functional
[4] = system: Human alphaherpesvirus 3; experiment: Antiviral activity against OKA strain of VZV in HEL ([…]) cells.; assay type: functional, organism-based; set-up: unit not given here; outline: as §1
[5] = Antiviral activity against G strain of HSV-2 in E6SM cells.; assay type: functional, cell-based, herpes simplex virus; outline: as §1
[6] = system: Human immunodeficiency virus 1; experiment: Antiviral activity against HIV-1 (IIIB) in CEM (human leukemia) cells.; assay type: functional, organism-based; conditions: ccrf-cem
Outline: (§2)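 Human CEM cells (~3 × 10^5 cells/mL) were infected with 100 CCID50 per mL of HIV-1 (IIIB) or HIV-2 (ROD) and seeded into wells containing compound dilutions. After 4 days at 37 °C, syncytium (giant cell) formation was examined microscopically.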

[7] = Antiviral activity against KOS strain of HSV-1 in E6SM cells.; assay type: functional, cell-based, herpes simplex virus; outline: as §1
[8] = system: Cytomegalovirus; experiment: Antiviral activity against AD169 strain of cytomegalovirus (CMV) in HEL ([…]) cells.; assay type: functional, organism-based; outline: as §1
[9] = system: Moloney murine sarcoma virus; experiment: Antiviral activity against murine sarcoma virus; assay type: functional, organism-based
Outline: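 Murine C3H/3T3 embryo fibroblasts were seeded at 5 × 10^5 cells/mL. After 24 h, cells were infected with 80 focus-forming units of MSV (from mouse tumours) for 90–120 min at 37 °C. Medium was then replaced by fresh medium containing varied compound concentrations, and MSV-induced transformation was the read-out.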

[10] = system: Cytomegalovirus; experiment: Antiviral activity against Davis strain of cytomegalovirus (CMV) in HEL ([…]) cells.; assay type: functional, organism-based; outline: as §1
[11] = system: Human immunodeficiency virus 2; experiment: Antiviral activity against HIV-2 (ROD) in CEM (human leukemia) cells.; assay type: functional, organism-based; conditions: ccrf-cem; outline: as §2

| SMILES | EC50 [1] [uM ml-1] | EC50 [2] [uM ml-1] | CC50 [3] [µM] | EC50 [4] | EC50 [5] [uM ml-1] | EC50 [6] [uM ml-1] | EC50 [7] [uM ml-1] | EC50 [8] [uM ml-1] | EC50 [9] [uM ml-1] | EC50 [10] [uM ml-1] | EC50 [11] [uM ml-1] |
| --- | --- | --- | --- | --- | --- | --- | --- | --- | --- | --- | --- |
| CCOC(=O)Cc1c(N)nc(N)n(CCOCP(=O)(O)O)c1=O | > 0.15 | > 1.2 | > 300 | > 0.15 | > 1.2 | > 0.3 | > 1.2 | > 0.15 | 0.011 | > 0.15 | 0.11 |
| Nc1nc(N)c(Cc2ccccc2)c(OCCOCP(=O)(O)O)n1 | > 0.15 | > 1.2 | > 300 | > 0.15 | – | > 0.3 | > 1.2 | > 0.15 | > 1.12 | > 0.15 | > 0.3 |
| N#CCc1c(N)nc(N)nc1OCCOCP(=O)(O)O | 0.11 | > 1.2 | > 300 | 0.14 | > 1.2 | > 0.3 | > 1.2 | > 0.15 | 0.3 | > 0.15 | > 0.3 |
| Nc1nc(N)c(Br)c(OCCOCP(=O)(O)O)n1 | > 0.15 | 0.7 | > 300 | – | 0.7 | 0.0073 | 0.7 | > 0.15 | 0.007 | – | 0.0095 |
| Nc1nc(N)n(CCOCP(=O)(O)O)c(=O)c1-c1ccccc1 | > 0.15 | > 1.2 | > 300 | > 0.15 | > 1.2 | > 0.3 | > 1.2 | > 0.15 | > 1.12 | > 0.15 | > 0.3 |
| C=CCc1c(N)nc(N)n(CCOCP(=O)(O)O)c1=O | > 0.15 | > 1.2 | > 300 | > 0.15 | 0.77 | > 0.3 | > 1.2 | > 0.15 | > 1.12 | > 0.15 | > 0.3 |
| C=CCc1c(N)nc(N)nc1OCCOCP(=O)(O)O | > 0.15 | > 1.2 | > 300 | > 0.15 | 0.79 | > 0.3 | > 1.2 | > 0.15 | > 1.12 | > 0.15 | > 0.3 |
| Nc1nc(N)c(Cl)c(OCCOCP(=O)(O)O)n1 | – | > 1.2 | 300 | – | > 1.2 | 0.0031 | > 1.2 | > 0.12 | 0.0028 | > 0.6 | 0.0044 |
| Nc1nc(N)n(CCOCP(=O)(O)O)c(=O)c1CC(=O)O | > 0.15 | > 1.2 | > 300 | > 0.15 | > 1.2 | > 0.3 | > 1.2 | > 0.15 | 0.082 | > 0.15 | > 0.3 |
| Nc1nc(N)n(CCOCP(=O)(O)O)c(=O)c1Cc1ccccc1 | > 0.15 | > 1.2 | > 300 | > 0.15 | > 1.2 | > 0.3 | > 1.2 | > 0.15 | > 1.12 | > 0.15 | > 0.3 |
| Nc1nc(N)c(-c2ccccc2)c(OCCOCP(=O)(O)O)n1 | > 0.15 | > 1.2 | > 300 | > 0.15 | > 1.2 | > 0.3 | > 1.2 | > 0.15 | > 1.12 | > 0.15 | > 0.3 |
